Data on 1 molecule can be found in ChEMBL document CHEMBL5579886, “Selective Degradation of MLK3 by a Novel CEP1347-VHL-02 PROTAC Compound Limits the Oncogenic Potential of TNBC” (J Med Chem, 2024).

The structures appear in SMILES notation. The source made the active and inactive calls. The rule behind the calls is not given here.

For assay [1], the system named is MDA-MB-468. Kind of assay: Inhibition of colony formation in human MDA-MB-468 cells harboring siMLK3 by crystal violet staining based analysis. It counts as functional, cell-based. An outline of the steps: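 MCF-7 or MDA-MB-468 seeded at 10 000 cells/well, transfected next day with MAP3K11 SMARTpool siRNA or nontargeting control siRNA; crystal violet staining 7 days after transfection. Knockdown confirmed by immunoblot.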

Assay [2] has as its target T1, von Hippel-Lindau disease tumor suppressor/Mitogen-activated protein kinase kinase kinase 11 (Homo sapiens, UniProt Q16584+P40337). Kind of assay: PROTAC activity at VHL/MLK3 in human MDA-MB-468 cells assessed as decrease in JNK pathway at 1 uM measured after 24 hrs by immunoblot analysis. The format is cell-based. (In general: In western blotting, separated proteins are transferred to a membrane and probed.)

Assay [3] relates to MCF7. Put plainly: Effect on cell cycle in human MCF7 cells at 1 uM measured after 48 hrs by PI staining based flow cytometry. The format is functional. Put shortly:
(§1)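 Cells seeded at 50 000/well, exposed to 1 μM PROTAC or DMSO for 48 h, trypsinized, fixed in ice-cold methanol and held at –20 °C; next day stained with PI/RNase solution and read by flow cytometry. Two independent experiments.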

The target in assay [4] is T1, von Hippel-Lindau disease tumor suppressor/Mitogen-activated protein kinase kinase kinase 11. Put plainly: PROTAC activity at VHL/DOX-inducible MLK3 (unknown origin) overexpressed in carfilzomib-treated human HCC1806 cells assessed as protein degradation at 0.25 to 1 uM measured after 7 hrs by immunoblot analysis. The format is cell-based. Conditions: dose 0.25-1 µM. Put shortly: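 HCC1806 cells with DOX-inducible MLK3 were induced with 1 μg/mL DOX for 24 h. They were pretreated with 1 μM carfilzomib (proteasome inhibitor) for 1 h, then with PROTAC at 0.25–1 μM for 7 h, with DMSO as control. MLK3 was assessed by ECL immunoblot.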

In assay [5] the target is von Hippel-Lindau disease tumor suppressor/Mitogen-activated protein kinase kinase kinase 9 (Homo sapiens) (UniProt P80192+P40337). Put plainly: PROTAC activity at IAP/MLK1 in human MDA-MB-468 cells assessed as protein degradation at 1 uM incubated for 24 hrs by immunoblot analysis. It counts as cell-based. An outline of the steps:
(§2)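 Endogenous MLK1, MLK2 or MLK4 levels in MCF-7 and MDA-MB-468 cells. Cells were grown in high-glucose DMEM with 10% FBS, seeded at 100 000 cells/well and treated the next day for 24 h, with DMSO as control. Lysis was in RIPA with protease inhibitor, followed by 10% SDS-PAGE, nitrocellulose transfer and ECL immunoblot with GAPDH or β-actin as loading control.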

Assay [6] concerns MCF7. Kind of assay: Growth inhibition of human MCF7 cell spheroids in hydrogel at 1 uM incubated for 10 days. The format is functional, cell-based. The note with it: time 10.0 day. An outline of the steps: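 4000 cells plated on top of hydrogels and grown 10 days with 1 μM PROTAC or DMSO; spheroid formation and size scored.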
The target of assay [7] is T1, von Hippel-Lindau disease tumor suppressor/Mitogen-activated protein kinase kinase kinase 11. Kind of assay: PROTAC activity at VHL/DOX-inducible MLK3 (unknown origin) overexpressed in human HCC1806 cells assessed as protein degradation at 0.5 uM measured after 2 hrs by immunoblot analysis relative to control. It counts as cell-based. Put shortly:
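HCC1806 cells with DOX-inducible MLK3 were induced with 1 μg/mL DOX for 24 h, then treated at 0.5 μM for times from 2 to 24 h, with DMSO as control. MLK3 was measured by immunoblot of RIPA lysates with ECL detection.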

In assay [8] the test system is MDA-MB-468. Put plainly: Induction of cell cycle arrest at G2/M phase in human MDA-MB-468 cells at 1 uM measured after 48 hrs by PI staining based flow cytometry. It counts as functional. An outline of the steps:
as §1
A general note: In flow cytometry, cells or beads pass a laser one at a time.

The target of assay [9] is T1, von Hippel-Lindau disease tumor suppressor/Mitogen-activated protein kinase kinase kinase 11. Kind of assay: PROTAC activity at VHL/MLK3 in human MCF7 cells assessed as decrease in JNK pathway at 1 uM measured after 24 hrs by immunoblot analysis. The format is cell-based.
For assay [10] the target is unchanged. Put plainly: PROTAC activity at VHL/MLK3 in human MCF7 cells assessed as protein degradation measured after 4 to 48 hrs by Western blot analysis. It counts as cell-based. The note with it: dose 1.0 µM, time 4-48 hrs. Put shortly:
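MCF-7 and MDA-MB-468 cells were seeded at 100 000/well and treated with 1 μM PROTAC for 4–48 h, with DMSO as control. MLK3 was quantified by immunoblot as percent remaining, and t1/2 of degradation was derived from the time course.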

The target of assay [11] is von Hippel-Lindau disease tumor suppressor/Mitogen-activated protein kinase kinase kinase 21 (Homo sapiens) (UniProt P40337+Q5TCX8). Kind of assay: PROTAC activity at IAP/MLK4 in human MDA-MB-468 cells assessed as protein degradation at 1 uM incubated for 24 hrs by immunoblot analysis. It counts as cell-based. An outline of the steps:
as §2

Assay [12] has as its system MCF7. Kind of assay: Inhibition of colony formation in human MCF7 cells at 1 uM incubated for 15 days by crystal violet staining based analysis. Conditions: time 15.0 day. It counts as functional, cell-based. Put shortly:
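5000 cells per 6 cm plate in triplicate with 1 μM PROTAC or DMSO, medium changed every 5 days; colonies stained with crystal violet after 14–15 days. Three independent experiments, mean ± SD, unpaired t-test against control.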

In assay [13] the target is T1, von Hippel-Lindau disease tumor suppressor/Mitogen-activated protein kinase kinase kinase 11. Put plainly: PROTAC activity at VHL/MLK3 in carfilzomib-treated human MCF7 cells assessed as protein degradation at 1 uM measured after 7 hrs by immunoblot analysis. The format is cell-based. Put shortly:
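MCF-7 and MDA-MB-468 cells were seeded at 100 000/well. The next day they were pretreated with 1 μM carfilzomib for 1 h, then treated with 1 μM PROTAC for 7 h, with DMSO as control. Endogenous MLK3 was measured by immunoblot of RIPA lysates.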

Assay [14] relates to MCF7. Put plainly: Effect on ERK pathway in human MCF7 cells at 1 uM measured after 24 hrs by immunoblot analysis. It counts as functional, cell-based.
Assay [15] addresses T1, von Hippel-Lindau disease tumor suppressor/Mitogen-activated protein kinase kinase kinase 11. Put plainly: PROTAC activity at VHL/MLK3 in human MDA-MB-468 cells assessed as protein degradation at 1 uM measured after 24 hrs by immunoblot analysis.
Assay [16] has the same target. Kind of assay: PROTAC activity at VHL/MLK3 in human MDA-MB-468 cells assessed as half life of protein degradation at 1 uM by Western blot analysis. The format is cell-based. Put shortly:
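Endogenous MLK3: cells seeded at 100 000/well, treated next day with 1 μM PROTAC for 4–48 h, DMSO control; immunoblot with GAPDH or β-actin loading control. Remaining MLK3 quantified over time and t1/2 derived.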

In assay [17] the target is von Hippel-Lindau disease tumor suppressor/Mitogen-activated protein kinase kinase kinase 10 (Homo sapiens) (UniProt Q02779+P40337). Kind of assay: PROTAC activity at IAP/MLK2 in human MCF7 cells assessed as protein degradation at 1 uM incubated for 24 hrs by immunoblot analysis. It counts as cell-based. Put shortly:
as §2

The test system of assay [18] is MCF7. Put plainly: Induction of apoptosis in human MCF7 cells at 1 uM measured after 48 hrs by Annexin V-FITC/PI staining based flow cytometry. It counts as functional, cell-based. An outline of the steps:
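Cells seeded at 50 000/well, treated 48 h with 1 μM PROTAC or DMSO; cells plus supernatant stained with Alexa Fluor488 Annexin V for 30 min at room temperature in the dark, PI added 5 min before flow cytometry. At least three repeats.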

T1 sequence (P40337 whole entry, looked up): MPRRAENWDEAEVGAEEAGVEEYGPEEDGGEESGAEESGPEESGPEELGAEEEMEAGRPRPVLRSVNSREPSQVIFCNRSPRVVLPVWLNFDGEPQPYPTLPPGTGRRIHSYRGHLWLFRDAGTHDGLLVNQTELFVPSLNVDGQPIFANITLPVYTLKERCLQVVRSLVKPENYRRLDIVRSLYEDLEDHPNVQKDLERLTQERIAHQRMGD
T1 sequence (Q16584 whole entry, looked up): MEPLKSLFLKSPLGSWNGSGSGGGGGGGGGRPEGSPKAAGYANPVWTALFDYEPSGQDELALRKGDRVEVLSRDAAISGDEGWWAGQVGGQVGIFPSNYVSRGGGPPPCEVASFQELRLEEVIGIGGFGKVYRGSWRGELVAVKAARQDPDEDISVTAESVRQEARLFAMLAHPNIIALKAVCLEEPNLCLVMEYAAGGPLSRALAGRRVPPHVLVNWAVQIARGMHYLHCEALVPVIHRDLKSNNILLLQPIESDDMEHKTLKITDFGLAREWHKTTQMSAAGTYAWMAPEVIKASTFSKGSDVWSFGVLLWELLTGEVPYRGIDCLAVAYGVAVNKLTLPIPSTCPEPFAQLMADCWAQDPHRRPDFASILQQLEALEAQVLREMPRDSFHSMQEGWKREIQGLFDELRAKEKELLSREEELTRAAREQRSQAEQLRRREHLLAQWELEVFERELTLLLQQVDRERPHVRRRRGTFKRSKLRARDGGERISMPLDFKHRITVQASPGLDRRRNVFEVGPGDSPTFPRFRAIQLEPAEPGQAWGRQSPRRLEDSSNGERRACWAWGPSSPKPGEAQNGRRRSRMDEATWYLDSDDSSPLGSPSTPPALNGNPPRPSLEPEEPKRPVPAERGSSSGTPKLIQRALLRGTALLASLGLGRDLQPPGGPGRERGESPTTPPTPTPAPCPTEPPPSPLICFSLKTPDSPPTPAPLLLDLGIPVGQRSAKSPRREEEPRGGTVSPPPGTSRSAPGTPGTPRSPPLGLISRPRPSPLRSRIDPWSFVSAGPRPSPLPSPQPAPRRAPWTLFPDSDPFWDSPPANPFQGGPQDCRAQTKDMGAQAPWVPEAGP
Sequence of von Hippel-Lindau disease tumor suppressor/Mitogen-activated protein kinase kinase kinase 10 (Homo sapiens) (P40337 whole entry, looked up): as the sequence (P40337 whole entry, looked up) above
Sequence of von Hippel-Lindau disease tumor suppressor/Mitogen-activated protein kinase kinase kinase 10 (Homo sapiens) (Q02779 whole entry, looked up): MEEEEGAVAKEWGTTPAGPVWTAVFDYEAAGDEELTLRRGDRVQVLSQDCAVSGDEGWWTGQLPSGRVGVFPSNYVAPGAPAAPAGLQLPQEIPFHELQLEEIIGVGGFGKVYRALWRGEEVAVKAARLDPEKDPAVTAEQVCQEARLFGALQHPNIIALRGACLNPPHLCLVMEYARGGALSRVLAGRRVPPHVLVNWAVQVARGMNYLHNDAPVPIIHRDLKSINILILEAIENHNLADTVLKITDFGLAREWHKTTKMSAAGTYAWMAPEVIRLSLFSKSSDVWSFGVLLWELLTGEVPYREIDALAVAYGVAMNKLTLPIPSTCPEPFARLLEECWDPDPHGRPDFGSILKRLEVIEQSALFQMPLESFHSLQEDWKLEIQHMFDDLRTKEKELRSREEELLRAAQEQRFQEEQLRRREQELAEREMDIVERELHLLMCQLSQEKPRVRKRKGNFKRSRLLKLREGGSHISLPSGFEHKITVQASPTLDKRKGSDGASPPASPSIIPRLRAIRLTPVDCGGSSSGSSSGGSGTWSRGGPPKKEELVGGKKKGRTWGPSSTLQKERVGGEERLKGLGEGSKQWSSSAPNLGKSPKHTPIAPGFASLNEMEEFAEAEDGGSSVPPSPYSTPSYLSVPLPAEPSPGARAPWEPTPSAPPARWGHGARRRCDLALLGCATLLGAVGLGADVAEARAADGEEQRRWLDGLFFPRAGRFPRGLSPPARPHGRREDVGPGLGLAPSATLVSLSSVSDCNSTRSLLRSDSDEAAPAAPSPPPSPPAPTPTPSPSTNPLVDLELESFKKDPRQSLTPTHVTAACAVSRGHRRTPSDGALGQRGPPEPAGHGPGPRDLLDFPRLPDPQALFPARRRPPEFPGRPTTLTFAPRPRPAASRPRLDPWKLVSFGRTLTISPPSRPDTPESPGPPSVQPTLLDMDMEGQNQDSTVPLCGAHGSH
Sequence of von Hippel-Lindau disease tumor suppressor/Mitogen-activated protein kinase kinase kinase 21 (Homo sapiens) (P40337 whole entry, looked up): as the sequence (P40337 whole entry, looked up) above
Sequence of von Hippel-Lindau disease tumor suppressor/Mitogen-activated protein kinase kinase kinase 21 (Homo sapiens) (Q5TCX8 whole entry, looked up): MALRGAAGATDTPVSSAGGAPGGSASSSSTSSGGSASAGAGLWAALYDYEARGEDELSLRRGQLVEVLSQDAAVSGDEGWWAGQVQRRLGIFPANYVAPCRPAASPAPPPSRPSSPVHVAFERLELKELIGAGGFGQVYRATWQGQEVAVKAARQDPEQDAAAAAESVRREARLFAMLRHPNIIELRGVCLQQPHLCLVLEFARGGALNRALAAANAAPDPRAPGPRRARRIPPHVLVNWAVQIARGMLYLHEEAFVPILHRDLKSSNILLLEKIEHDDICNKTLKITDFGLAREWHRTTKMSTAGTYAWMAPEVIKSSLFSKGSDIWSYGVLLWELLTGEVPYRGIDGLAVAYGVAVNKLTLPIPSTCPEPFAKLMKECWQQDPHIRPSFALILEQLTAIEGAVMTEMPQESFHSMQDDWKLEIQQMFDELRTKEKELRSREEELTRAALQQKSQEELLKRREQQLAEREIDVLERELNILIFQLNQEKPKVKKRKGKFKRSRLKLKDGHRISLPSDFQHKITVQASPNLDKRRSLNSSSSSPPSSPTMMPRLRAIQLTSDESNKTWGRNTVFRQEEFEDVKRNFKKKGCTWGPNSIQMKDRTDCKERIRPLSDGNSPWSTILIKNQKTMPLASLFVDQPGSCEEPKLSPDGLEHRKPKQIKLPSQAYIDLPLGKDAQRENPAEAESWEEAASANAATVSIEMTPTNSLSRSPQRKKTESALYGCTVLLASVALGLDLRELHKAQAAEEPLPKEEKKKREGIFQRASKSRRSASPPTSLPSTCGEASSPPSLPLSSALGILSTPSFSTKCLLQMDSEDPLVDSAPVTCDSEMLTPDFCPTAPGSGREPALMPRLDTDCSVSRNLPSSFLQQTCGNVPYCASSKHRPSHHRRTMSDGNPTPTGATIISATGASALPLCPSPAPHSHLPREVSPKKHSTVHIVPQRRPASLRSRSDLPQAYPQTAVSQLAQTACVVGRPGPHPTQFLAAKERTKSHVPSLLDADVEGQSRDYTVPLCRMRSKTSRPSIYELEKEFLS
Sequence of von Hippel-Lindau disease tumor suppressor/Mitogen-activated protein kinase kinase kinase 9 (Homo sapiens) (P40337 whole entry, looked up): as the sequence (P40337 whole entry, looked up) above
Sequence of von Hippel-Lindau disease tumor suppressor/Mitogen-activated protein kinase kinase kinase 9 (Homo sapiens) (P80192 whole entry, looked up): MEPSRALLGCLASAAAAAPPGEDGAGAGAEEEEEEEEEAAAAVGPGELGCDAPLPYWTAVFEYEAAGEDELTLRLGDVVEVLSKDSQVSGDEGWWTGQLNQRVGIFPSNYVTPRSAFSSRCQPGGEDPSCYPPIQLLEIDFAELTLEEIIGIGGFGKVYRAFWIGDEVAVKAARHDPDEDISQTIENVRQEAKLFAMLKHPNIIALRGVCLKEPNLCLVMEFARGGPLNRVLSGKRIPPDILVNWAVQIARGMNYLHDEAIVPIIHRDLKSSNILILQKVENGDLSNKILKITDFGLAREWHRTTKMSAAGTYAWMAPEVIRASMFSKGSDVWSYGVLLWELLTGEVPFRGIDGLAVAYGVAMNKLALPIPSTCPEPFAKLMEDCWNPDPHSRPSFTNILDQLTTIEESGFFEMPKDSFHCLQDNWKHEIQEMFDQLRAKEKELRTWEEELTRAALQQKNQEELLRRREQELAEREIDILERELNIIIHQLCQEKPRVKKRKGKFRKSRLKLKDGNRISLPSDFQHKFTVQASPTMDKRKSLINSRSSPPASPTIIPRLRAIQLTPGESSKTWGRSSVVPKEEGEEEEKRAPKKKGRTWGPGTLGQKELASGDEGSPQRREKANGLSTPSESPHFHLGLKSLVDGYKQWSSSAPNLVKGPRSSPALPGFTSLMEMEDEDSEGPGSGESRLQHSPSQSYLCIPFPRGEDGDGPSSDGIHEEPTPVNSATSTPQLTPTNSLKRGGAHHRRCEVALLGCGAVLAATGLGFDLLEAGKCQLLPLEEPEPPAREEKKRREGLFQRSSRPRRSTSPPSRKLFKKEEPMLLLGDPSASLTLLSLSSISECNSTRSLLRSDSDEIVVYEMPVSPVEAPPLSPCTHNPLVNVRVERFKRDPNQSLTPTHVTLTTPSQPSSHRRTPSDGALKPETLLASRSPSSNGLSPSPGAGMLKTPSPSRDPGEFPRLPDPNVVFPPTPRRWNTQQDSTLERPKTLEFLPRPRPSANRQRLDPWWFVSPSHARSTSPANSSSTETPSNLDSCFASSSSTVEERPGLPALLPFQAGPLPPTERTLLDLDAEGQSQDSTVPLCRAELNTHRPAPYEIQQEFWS

Turning to `CCSCc1ccc2c(c1)c1c3c(c4c5cc(CSCC)ccc5n5c4c1n2[C@H]1C[C@](O)(C(=O)NCCOCCOCCOCC(=O)N[C@H](C(=O)N2C[C@H](O)C[C@H]2C(=O)N[C@@H](C)c2ccc(-c4scnc4C)cc2)C(C)(C)C)[C@]5(C)O1)CNC3=O`, the inhibition entry in the assay on MDA-MB-468 [1] is “Active”. Also, the outcome (in assay [2]; in the assay with MDA-MB-468 [8]; in [9]; in assay [15]) was Active. In addition, the outcome (in the assay with MCF7 [3]; in assay [4]; in [5]; in assay [11]; in [13]; with MCF7 [14]) was inactive. For the same molecule, the result (in assay [17]; with MCF7 [18]) was inactive. The “growth inhibition (GI)” value in the assay on MCF7 [6] is “inactive”. Besides, the Activity is 100% in [7] and “Dose-Dependent Effect” in assay [10]. The inhibition result in the assay on MCF7 [12] is “inactive”. The T1/2 in assay [16] stood at 4 h.
